Measurements: ChEMBL document CHEMBL4376874, “Discovery of Potent and Selective Epidermal Growth Factor Receptor (EGFR) Bifunctional Small-Molecule Degraders” (J Med Chem, 2020)
Calls of active or inactive are those of the source. The rule behind the calls is not given here.

Key:
[1] = test system: Protein cereblon/Epidermal growth factor receptor (Homo sapiens), P00533+Q96SW2 [UNDEFINED MUTATION]; test: Protac activity at CRBN/EGFR exon 19 deletion mutant in human HCC827 cells assessed as induction of EGFR degradation at >=50 nM treated 8 hrs post serum starvation measured after 16 hrs by Western blot analysis relative to control; format: cell-based
Sequence of Protein cereblon/Epidermal growth factor receptor (Homo sapiens), P00533+Q96SW2 [UNDEFINED MUTATION] (P00533 whole entry, looked up, stated change not applied): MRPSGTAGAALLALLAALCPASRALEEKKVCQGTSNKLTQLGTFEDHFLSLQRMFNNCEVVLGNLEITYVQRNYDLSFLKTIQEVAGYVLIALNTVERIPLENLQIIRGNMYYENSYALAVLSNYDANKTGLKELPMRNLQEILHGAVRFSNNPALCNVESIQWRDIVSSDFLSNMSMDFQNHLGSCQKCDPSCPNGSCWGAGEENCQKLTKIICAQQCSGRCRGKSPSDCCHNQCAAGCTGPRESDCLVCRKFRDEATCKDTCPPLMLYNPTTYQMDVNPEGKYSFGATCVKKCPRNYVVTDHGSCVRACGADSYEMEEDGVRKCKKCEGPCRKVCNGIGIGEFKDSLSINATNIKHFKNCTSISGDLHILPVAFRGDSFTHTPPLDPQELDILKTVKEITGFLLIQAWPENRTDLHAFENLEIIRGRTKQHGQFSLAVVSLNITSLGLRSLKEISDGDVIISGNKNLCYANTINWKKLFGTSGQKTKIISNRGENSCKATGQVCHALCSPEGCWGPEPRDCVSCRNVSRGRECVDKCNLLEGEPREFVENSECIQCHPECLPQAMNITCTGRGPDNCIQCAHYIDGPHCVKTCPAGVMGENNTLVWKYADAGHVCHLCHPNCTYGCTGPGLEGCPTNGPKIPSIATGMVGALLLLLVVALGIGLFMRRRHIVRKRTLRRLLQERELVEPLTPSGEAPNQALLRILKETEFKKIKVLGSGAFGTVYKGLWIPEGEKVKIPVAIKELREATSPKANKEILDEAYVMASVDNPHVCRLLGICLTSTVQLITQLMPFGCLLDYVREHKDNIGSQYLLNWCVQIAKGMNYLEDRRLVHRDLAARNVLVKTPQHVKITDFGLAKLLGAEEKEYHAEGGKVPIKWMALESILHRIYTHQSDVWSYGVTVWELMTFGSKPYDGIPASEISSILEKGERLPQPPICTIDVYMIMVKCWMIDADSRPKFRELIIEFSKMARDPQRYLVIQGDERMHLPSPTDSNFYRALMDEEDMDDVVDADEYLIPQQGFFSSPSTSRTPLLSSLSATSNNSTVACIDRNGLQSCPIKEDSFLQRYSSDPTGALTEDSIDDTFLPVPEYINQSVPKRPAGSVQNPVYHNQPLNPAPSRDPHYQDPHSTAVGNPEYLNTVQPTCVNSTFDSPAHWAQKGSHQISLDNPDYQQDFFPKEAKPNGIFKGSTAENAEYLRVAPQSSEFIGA
Sequence of Protein cereblon/Epidermal growth factor receptor (Homo sapiens), P00533+Q96SW2 [UNDEFINED MUTATION] (Q96SW2 whole entry, looked up, stated change not applied): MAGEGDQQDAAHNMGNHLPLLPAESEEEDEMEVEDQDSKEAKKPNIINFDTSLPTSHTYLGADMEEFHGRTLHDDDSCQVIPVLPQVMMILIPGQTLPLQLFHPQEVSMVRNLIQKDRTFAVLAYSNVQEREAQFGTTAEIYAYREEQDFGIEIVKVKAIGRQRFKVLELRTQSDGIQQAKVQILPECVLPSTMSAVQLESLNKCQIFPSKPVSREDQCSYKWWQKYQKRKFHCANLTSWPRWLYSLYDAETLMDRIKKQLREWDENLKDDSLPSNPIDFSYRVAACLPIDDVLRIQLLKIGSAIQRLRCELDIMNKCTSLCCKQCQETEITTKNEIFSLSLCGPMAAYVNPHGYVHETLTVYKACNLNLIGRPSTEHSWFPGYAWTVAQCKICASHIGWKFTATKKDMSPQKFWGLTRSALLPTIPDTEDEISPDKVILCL
In short: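 Cultured to 80% confluence in RPMI/1640 with 20% FBS at 37 °C and 5% CO2, then switched to serum-free medium for 8 h. Degraders were added over a concentration range up to 10 μM for 16 h, with gefitinib at 1 μM as reference. Lysates in Laemmli buffer were immunoblotted for EGFR, p-EGFR and p-AKT. DC50 came from band quantification by nonlinear regression (variable slope).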

HCC827 [2] = test: Effect on AKT level in human HCC827 cells up to 10 uM treated 8 hrs post serum starvation measured after 16 hrs by Western blot analysis; format: ADME, cell-based; details: hcc827, 16 h
[3] = test system: Protein cereblon/Epidermal growth factor receptor (Homo sapiens), P00533+Q96SW2 [UNDEFINED MUTATION]; test: Protac activity at CRBN/EGFR exon 19 deletion mutant in human HCC827 cells assessed as time required to induce 50% EGFR degradation at 100 nM treated 8 hrs post serum starvation by Western blot analysis; format: cell-based
In short: (§1)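 After 8 h serum starvation, cells got 100 nM degrader and were collected at serial time points for Western blot of EGFR and downstream signaling.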

[4] = test system: Protein cereblon/Epidermal growth factor receptor (Homo sapiens), P00533+Q96SW2 [L858R]; test: Protac activity at CRBN/EGFR L858R mutant in human H3255 cells assessed as induction of EGFR degradation at 100 nM treated 8 hrs post serum starvation by Western blot analysis; format: cell-based; details: TDE = time-dependent effect; in short: as §1
[5] = test system: Protein cereblon/Epidermal growth factor receptor (Homo sapiens), P00533+Q96SW2 [L858R]; test: Protac activity at CRBN/EGFR L858R mutant in human H3255 cells assessed as reduction in AKT phosphorylation at 100 nM treated 8 hrs post serum starvation by Western blot analysis; format: cell-based; details: TDE = time-dependent effect; in short: as §1
[6] = test system: Protein cereblon/Epidermal growth factor receptor (Homo sapiens), P00533+Q96SW2 [UNDEFINED MUTATION]; test: Protac activity at CRBN/EGFR exon 19 deletion mutant in human HCC827 cells assessed as induction of EGFR degradation at 0.1 to 1 uM incubated for 8 hrs in absence of FBS by Western blot analysis; format: cell-based
[7] = test system: Protein cereblon/Epidermal growth factor receptor (Homo sapiens), P00533+Q96SW2 [L858R]; test: Protac activity at CRBN/EGFR L858R mutant in human H3255 cells assessed as induction of EGFR degradation at 100 nM measured after 8 hrs in presence of negative control MS154N by Western blot analysis; format: cell-based
[8] = test system: Protein cereblon/Epidermal growth factor receptor (Homo sapiens), P00533+Q96SW2 [L858R]; test: Reversible protac activity at CRBN/EGFR L858R mutant in human H3255 cells assessed as recovery of EGFR degradation at 100 nM preincubated for 12 hrs followed by compound washout and measured up to 48 hrs by Western blot analysis; format: cell-based
In short: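 Cells were serum-starved 8 h, then given degrader for 12 h. They were washed three times with PBS and harvested at the indicated time points after washout. EGFR, p-EGFR and p-AKT were read by Western blot.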

[9] = test system: Protein cereblon/Epidermal growth factor receptor (Homo sapiens), P00533+Q96SW2 [UNDEFINED MUTATION]; test: Protac activity at CRBN/EGFR exon 19 deletion mutant in human HCC827 cells assessed as induction of EGFR degradation at 100 nM measured after 16 hrs by LC-MS analysis relative to control; format: cell-based
HCC827 [10] = test: Down regulation of SLC30A7 expression in human HCC827 cells at 100 nM measured after 16 hrs by LC-MS analysis; format: functional, cell-based
In short: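 HCC-827 cells serum-starved 8 h, then treated at 100 nM for 16 h. Collected for label-free quantitative LC–MS proteomics; LFQ intensity compared between treated and control groups; three independent experiments.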

[11] = Cmax in Swiss albino mouse at 50 mg/kg, ip measured after 8 hrs; format: ADME, organism-based; design: dose 50 mg/kg, route intraperitoneal; details: in vivo

SMILES: COc1cc2ncnc(Nc3ccc(F)c(Cl)c3)c2cc1OCCCN1CCN(CCC(=O)NCCCCCCCCOc2cccc3c2C(=O)N(C2CCC(=O)NC2=O)C3=O)CC1 (stereo unspecified)
- %max [1]: > 95%
- Activity (HCC827 [2]): Non-Toxic
- T1/2 [3]: 3.5 h
- Activity [4]: Tde
- Activity [5]: Tde
- Activity [6]: Active
- Activity [7]: inactive
- Activity [8]: Active
- Activity [9]: > 75%
- Activity (HCC827 [10]): Active
- Cmax [11]: 500 nM
